ChEMBL document CHEMBL1147902, “Phosphonoxins: rational design and discovery of a potent nucleotide anti-Giardia agent” (Bioorg Med Chem Lett, 2007)
In brackets after ≈: the same amount, converted by molar mass.

How the values were obtained:
Giardia intestinalis [1] = experiment: Cyst formation in Giardia lamblia WB6 at 10 uM relative to control; conditions: Giardia duodenalis
Giardia intestinalis [2] = experiment: Antiprotozoal activity against Giardia lamblia WB6 trophozoites after 48 hrs; assay type: functional; conditions: Giardia duodenalis, WB6, 48 h
Outline: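 Trophozoites of strain WB-6 cultured anaerobically 48 h with 2-fold serial drug dilutions, triplicate wells; viability read by XTT reagent.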

[3] = Toxicity in MDBK cells; assay type: cell-based; conditions: Bos taurus

SMILES	MIC (Giardia intestinalis [2]) [µM]	level, % of control at 10 µM (Giardia intestinalis [1]) [%]	EC50 [3] [µM]
CCOP(=O)(CCNCCOC(C)=O)OCC	> 20		> 250
NCP(=O)(O)OC[C@H]1O[C@@H](n2ccc(=O)[nH]c2=O)[C@H](O)[C@@H]1O	> 20	34.4	> 250
CCOP(=O)(CCN(CCOC(C)=O)CCOC(C)=O)OCC	> 20		> 250
O=c1ccn(C[C@@H]2O[C@H](COP(=O)(O)CCN3CCCC3)[C@@H](O)[C@H]2O)c(=O)[nH]1	> 20		> 250
O=C1[C@@H](O)[C@H](O)C(=O)N1CCP(=O)(O)OC[C@H]1O[C@@H](Cn2ccc(=O)[nH]c2=O)[C@H](O)[C@@H]1O	> 20	28.7	> 250
NCCP(=O)(O)OC[C@H]1O[C@@H](n2ccc(=O)[nH]c2=O)[C@H](O)[C@@H]1O	> 10	14.9	> 250
O=c1ccn(C[C@@H]2O[C@H](COP(=O)(O)CCNCCO)[C@@H](O)[C@H]2O)c(=O)[nH]1	> 20		> 250

Further lines, with some results ahead:

MIC (Giardia intestinalis [2]) [µM]	SMILES	level, % of control at 10 µM (Giardia intestinalis [1]) [%]	EC50 [3] [µM]
20 (≈ 9.31 µg/mL)	O=c1ccn(C[C@@H]2O[C@H](COP(=O)(O)CCCN3C[C@H](O)[C@@H](O)C3)[C@@H](O)[C@H]2O)c(=O)[nH]1	22.9	> 250
> 20	O=c1ccn(C[C@@H]2O[C@H](COP(=O)(O)CN3C[C@@H](O)[C@H](O)C3)[C@@H](O)[C@H]2O)c(=O)[nH]1		> 250
> 10	O=c1ccn(C[C@@H]2O[C@H](COP(=O)(O)CCN(CCO)CCO)[C@@H](O)[C@H]2O)c(=O)[nH]1	72.2	> 250
> 10	CC(=O)OCCN(CCOC(C)=O)CCP(=O)(O)OC[C@H]1O[C@@H](Cn2ccc(=O)[nH]c2=O)[C@H](O)[C@@H]1O	27.4	> 250
> 10	CC(=O)OCCN(CCO)CCP(=O)(O)OC[C@H]1O[C@@H](Cn2ccc(=O)[nH]c2=O)[C@H](O)[C@@H]1O	35.6	> 250
20 (≈ 9.63 µg/mL)	O=c1ccn(C[C@@H]2O[C@H](COP(=O)(O)COCCN3C[C@@H](O)[C@H](O)C3)[C@@H](O)[C@H]2O)c(=O)[nH]1	17.2	> 250
0.48 (≈ 0.217 µg/mL)	O=c1ccn(C[C@@H]2O[C@H](COP(=O)(O)CCN3C[C@H](O)[C@@H](O)C3)[C@@H](O)[C@H]2O)c(=O)[nH]1	5.73	> 250
